The EC50 is the concentration at which the effect is half-maximal. In general, IC50 refers to the midpoint of a concentration-inhibition curve. The LC50 is the concentration lethal to half of the exposed cells or organisms. High values mean a less lethal substance, low ones a more lethal substance.

This note sets out measurements from ChEMBL document CHEMBL4680248 (Eur J Med Chem, 2020).

Active and inactive are the calls of the source. No cut-off for these calls is given here. Some results are limits rather than exact numbers.

One data set has as its system Xenopus laevis. Briefly: Anesthetic activity in Xenopus laevis tadpoles assessed as increase in loss of righting reflex incubated for 30 to 60 mins. It is filed as functional, organism-based.
Data set [1] has as its target T1, GABA-A receptor; alpha-1/beta-3/gamma-2 (Homo sapiens, UniProt P14867+P18507+P28472).
T1 sequence (P14867 whole entry): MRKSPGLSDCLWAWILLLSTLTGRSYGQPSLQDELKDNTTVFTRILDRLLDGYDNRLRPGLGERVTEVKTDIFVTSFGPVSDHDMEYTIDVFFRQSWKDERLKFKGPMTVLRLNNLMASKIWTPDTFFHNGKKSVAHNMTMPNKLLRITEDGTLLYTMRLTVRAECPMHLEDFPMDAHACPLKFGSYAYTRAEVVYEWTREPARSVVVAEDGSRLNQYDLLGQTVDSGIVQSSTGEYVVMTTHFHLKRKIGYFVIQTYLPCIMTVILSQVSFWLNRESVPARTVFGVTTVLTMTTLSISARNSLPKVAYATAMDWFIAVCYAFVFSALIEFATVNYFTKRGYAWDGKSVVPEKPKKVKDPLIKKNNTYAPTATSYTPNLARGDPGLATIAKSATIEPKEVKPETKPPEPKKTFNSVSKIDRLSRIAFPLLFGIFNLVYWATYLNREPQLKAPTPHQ
T1 sequence (P18507 whole entry): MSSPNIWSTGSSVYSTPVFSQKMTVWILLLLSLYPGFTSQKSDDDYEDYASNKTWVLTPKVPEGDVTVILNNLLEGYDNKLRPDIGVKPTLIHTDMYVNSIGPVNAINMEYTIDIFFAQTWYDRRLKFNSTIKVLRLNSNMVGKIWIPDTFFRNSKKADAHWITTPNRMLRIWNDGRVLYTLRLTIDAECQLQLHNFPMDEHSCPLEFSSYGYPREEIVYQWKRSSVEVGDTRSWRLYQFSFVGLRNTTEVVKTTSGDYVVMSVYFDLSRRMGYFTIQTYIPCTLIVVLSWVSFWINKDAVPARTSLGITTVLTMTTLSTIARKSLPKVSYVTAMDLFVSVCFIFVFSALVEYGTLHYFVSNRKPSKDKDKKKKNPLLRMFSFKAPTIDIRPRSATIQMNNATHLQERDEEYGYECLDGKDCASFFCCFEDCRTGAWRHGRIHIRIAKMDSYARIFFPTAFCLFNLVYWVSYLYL
T1 sequence (P28472 whole entry): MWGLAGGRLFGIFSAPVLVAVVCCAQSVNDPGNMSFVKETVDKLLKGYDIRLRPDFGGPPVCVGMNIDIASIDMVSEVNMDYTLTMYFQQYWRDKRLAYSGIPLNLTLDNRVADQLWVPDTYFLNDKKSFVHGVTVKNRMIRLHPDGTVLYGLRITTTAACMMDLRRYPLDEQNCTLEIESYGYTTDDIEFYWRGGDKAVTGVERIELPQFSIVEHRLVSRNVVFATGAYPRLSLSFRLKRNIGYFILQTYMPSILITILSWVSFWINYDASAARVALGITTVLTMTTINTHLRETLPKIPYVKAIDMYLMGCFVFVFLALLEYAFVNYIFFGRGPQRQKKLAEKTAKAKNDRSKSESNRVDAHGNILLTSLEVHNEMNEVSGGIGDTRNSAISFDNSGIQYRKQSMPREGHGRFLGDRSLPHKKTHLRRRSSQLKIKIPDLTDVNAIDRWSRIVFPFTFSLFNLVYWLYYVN
Briefly: Positive allosteric modulation of GABAA alpha1beta3gamma2L in HEK cell plasma membrane assessed as increase in [3H]muscimol binding measured after 10 mins by liquid scintillation counting method. It is filed as cell membranes. The essentials:
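HEK293 membranes (100 μg protein) from tetracycline-inducible cells expressing FLAG-tagged human receptors. Incubated 10 min with 2 nM [3H]muscimol (final) and modulator in 10 mM phosphate, 200 mM KCl, 1 mM EDTA, pH 7.4. Filtered on PEI-treated GF/B filters and washed twice with cold buffer. EC50 from fitting a logistic equation (Eqn 1) to pooled concentration-response points from independent experiments.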

For data set [2], the target named is T1, GABA-A receptor; alpha-1/beta-3/gamma-2. The data set is described as follows: Inhibition of [3H]azietomidate labelling of GABAA alpha1beta3gamma2L (unknown origin) expressed in Xenopus laevis oocytes assessed as reduction in photoincorporation at M236 residues of alpha1 subunit measured after 30 mins in presence of GABA by liquid scintillation counting method. It is filed as cell-based, Oocyte.

The target is the same in data set [3]. The data set is described as follows: Inhibition of [3H]R-mTFD-MPAB labelling of GABAA alpha1beta3gamma2L (unknown origin) expressed in Xenopus laevis oocytes assessed as reduction in photoincorporation at M227 residues of beta3 subunit measured after 30 mins in presence of GABA by liquid scintillation counting method. In kind it is cell-based.
Data set [4] concerns Oocyte. In kind it is cell-based. The note with it: Homo sapiens, filed as positive allosteric modulator, dose 8.0 µM.
Data set [5] relates to Oocyte. The data set is described as follows: Positive allosteric modulation of GABAA alpha1beta3gamma2L S270I mutant (unknown origin) expressed in Xenopus laevis oocytes assessed as increase in GABA-induced current at 8 uM by two microelectrode voltage-clamp electrophysiology. In kind it is cell-based. The following applies: Homo sapiens.
The test system of data set [6] is Oocyte. The data set is described as follows: Positive allosteric modulation of GABAA alpha1beta3gamma2L S280W mutant (unknown origin) expressed in Xenopus laevis oocytes assessed as increase in GABA-induced current at 8 uM by two microelectrode voltage-clamp electrophysiology. In kind it is cell-based. The following applies: Homo sapiens.
Data set [7] concerns Oocyte. The data set is described as follows: Positive allosteric modulation of GABAA alpha1beta3gamma2L M227W mutant (unknown origin) expressed in Xenopus laevis oocytes assessed as increase in GABA-induced current at 8 uM by two microelectrode voltage-clamp electrophysiology. In kind it is cell-based. The following applies: Homo sapiens, filed as positive allosteric modulator.

In data set [8] the test system is Oocyte. Briefly: Positive allosteric modulation of GABAA alpha1beta3gamma2L I242W mutant (unknown origin) expressed in Xenopus laevis oocytes assessed as increase in GABA-induced current at 8 uM by two microelectrode voltage-clamp electrophysiology. It is filed as cell-based. The note with it: Homo sapiens, filed as positive allosteric modulator.
The nature of data set [9]: Toxicity in Xenopus laevis tadpoles.
For data set [10], the target named is T2, GABA-A receptor alpha-1/beta-3 (Homo sapiens, UniProt P14867+P28472).
T2 sequence (P14867 whole entry): T1 sequence (P14867 whole entry)
T2 sequence (P28472 whole entry): T1 sequence (P28472 whole entry)
The data set is described as follows: Positive allosteric modulation of GABAA alpha1beta3 in HEK cell plasma membrane assessed as increase in [3H]muscimol binding measured after 10 mins by liquid scintillation counting method. In kind it is cell membranes. In a few lines: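 Native membranes from tetracycline-inducible HEK293 cells expressing FLAG-tagged human receptors (100 μg protein), [3H]muscimol 2 nM final, plus modulator in 10 mM phosphate, 200 mM KCl, 1 mM EDTA, pH 7.4; 10 min incubation, filtration on PEI-treated GF/B filters, two cold washes. Concentration-response curves from independent experiments fitted to a Hill equation for EC50 and nH.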

The target of data set [11] is T1, GABA-A receptor; alpha-1/beta-3/gamma-2. Briefly: Positive allosteric modulation of GABAA alpha1beta3gamma2L (unknown origin) expressed in Xenopus laevis oocytes assessed as increase in GABA-induced current by two microelectrode voltage-clamp electrophysiology. In kind it is cell-based, Oocyte. In a few lines:
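Human subunit mRNA (0.5–1 ng, α:β:γ 1:1:5) injected into Xenopus oocytes, recorded about 24 h later. Two-electrode voltage clamp at −50 mV, room temperature, ND96 pH 7.6.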

Data set [12] has the same target. The data set is described as follows: Inhibition of [3H]pTFD-di-iPr-BnOH labelling of GABAA alpha1beta3gamma2L (unknown origin) expressed in Xenopus laevis oocytes assessed as reduction in photoincorporation at beta subunit measured after 30 mins in presence of GABA by liquid scintillation counting method. It is filed as cell-based.

Consider `OCc1ccc(C2(C(F)(F)F)N=N2)cc1`, for which the EC50 in the data set on Xenopus laevis is 28 µM; in [1], 700 µM. The IC50 in [2] came out at 305 µM; in data set [3], 465 µM.
Consider `C=CCC1(c2cccc(C3(C(F)(F)F)N=N3)c2)C(=O)NC(=O)N(C)C1=O` (stereo not drawn), for which the outcome in the data set on Oocyte [4], in the data set on Oocyte [7] and in the data set on Oocyte [8] was Active. The outcome in the data set on Oocyte [5] and in the data set on Oocyte [6] was inactive.
With `OCc1ccccc1` [BENZYL ALCOHOL], the EC50 in the data set with Xenopus laevis is 2000 µM; in data set [1] it was > 50000 µM.
In the case of `CC(C)c1cccc(C(C)C)c1CO`, the concentration for a half-maximal effect (EC50) in the data set with Xenopus laevis stood at 16 µM; in data set [1] it was 40 µM. Also, the IC50 in [2] came to 92 µM; in [3], 243 µM.
`CC(C)c1cc(C2(C(F)(F)F)N=N2)cc(C(C)C)c1CO`: the EC50 in the data set on Xenopus laevis came out at 2.5 µM; in data set [1], 7.4 µM; in [10], 2.9 µM; in data set [11] it was 10 µM. Also, the 50% lethal concentration (LC50) in data set [9] is 3.6 µM. Also, the concentration for half-maximal inhibition (IC50) is 460 µM in [2], 26 µM in data set [3] and 18 µM in data set [12].
With `CC(C)c1cccc(C(C)C)c1O` [PROPOFOL], the EC50 in the data set with Xenopus laevis worked out at 0.63 µM; in data set [1], 5.4 µM. For the same compound, the 50% inhibitory concentration (IC50) in [2] turned out to be 8 µM; in data set [3], 44 µM; in [12] it was 32 µM.
